According to ChEMBL document CHEMBL2412977, “Synthetic studies of centromere-associated protein-E (CENP-E) inhibitors: 1.Exploration of fused bicyclic core scaffolds using electrostatic potential map” (Bioorg Med Chem, 2013):

Key:
[1] = biological target: T1, Centromere-associated protein E (Homo sapiens, UniProt Q02224); experiment: Inhibition of human ATPase activity of CENP-E motor domain assessed as ADP production after 60 mins by ADP-Glo luminescence assay
[2] = tested on: HeLa; experiment: Induction of mitotic arrest in human HeLa cells assessed as accumulation of phosphorylated histone H3 after 16 hrs by FACS analysis; type: functional, cell-based
How it was run: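 HeLa cells scored for phosphorylated histone H3 positive cell count (%) by FACS. EC50 is the concentration giving a response halfway between baseline and maximum p-HH3 positive count.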

[3] = Permeability of the compound at pH 7.4 by PAMPA; type: ADME; conditions: read-out: permeability
How it was run: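 Passive permeability measured in a parallel artificial membrane permeability assay (PAMPA) system at pH 7.4, reported in nm/sec.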

[4] = biological target: T1, Centromere-associated protein E; experiment: Inhibition of ATPase activity of CENP-E motor domain (unknown origin) by high throughput screening assay

T1 sequence (Q02224 whole entry, the tested form may be a part): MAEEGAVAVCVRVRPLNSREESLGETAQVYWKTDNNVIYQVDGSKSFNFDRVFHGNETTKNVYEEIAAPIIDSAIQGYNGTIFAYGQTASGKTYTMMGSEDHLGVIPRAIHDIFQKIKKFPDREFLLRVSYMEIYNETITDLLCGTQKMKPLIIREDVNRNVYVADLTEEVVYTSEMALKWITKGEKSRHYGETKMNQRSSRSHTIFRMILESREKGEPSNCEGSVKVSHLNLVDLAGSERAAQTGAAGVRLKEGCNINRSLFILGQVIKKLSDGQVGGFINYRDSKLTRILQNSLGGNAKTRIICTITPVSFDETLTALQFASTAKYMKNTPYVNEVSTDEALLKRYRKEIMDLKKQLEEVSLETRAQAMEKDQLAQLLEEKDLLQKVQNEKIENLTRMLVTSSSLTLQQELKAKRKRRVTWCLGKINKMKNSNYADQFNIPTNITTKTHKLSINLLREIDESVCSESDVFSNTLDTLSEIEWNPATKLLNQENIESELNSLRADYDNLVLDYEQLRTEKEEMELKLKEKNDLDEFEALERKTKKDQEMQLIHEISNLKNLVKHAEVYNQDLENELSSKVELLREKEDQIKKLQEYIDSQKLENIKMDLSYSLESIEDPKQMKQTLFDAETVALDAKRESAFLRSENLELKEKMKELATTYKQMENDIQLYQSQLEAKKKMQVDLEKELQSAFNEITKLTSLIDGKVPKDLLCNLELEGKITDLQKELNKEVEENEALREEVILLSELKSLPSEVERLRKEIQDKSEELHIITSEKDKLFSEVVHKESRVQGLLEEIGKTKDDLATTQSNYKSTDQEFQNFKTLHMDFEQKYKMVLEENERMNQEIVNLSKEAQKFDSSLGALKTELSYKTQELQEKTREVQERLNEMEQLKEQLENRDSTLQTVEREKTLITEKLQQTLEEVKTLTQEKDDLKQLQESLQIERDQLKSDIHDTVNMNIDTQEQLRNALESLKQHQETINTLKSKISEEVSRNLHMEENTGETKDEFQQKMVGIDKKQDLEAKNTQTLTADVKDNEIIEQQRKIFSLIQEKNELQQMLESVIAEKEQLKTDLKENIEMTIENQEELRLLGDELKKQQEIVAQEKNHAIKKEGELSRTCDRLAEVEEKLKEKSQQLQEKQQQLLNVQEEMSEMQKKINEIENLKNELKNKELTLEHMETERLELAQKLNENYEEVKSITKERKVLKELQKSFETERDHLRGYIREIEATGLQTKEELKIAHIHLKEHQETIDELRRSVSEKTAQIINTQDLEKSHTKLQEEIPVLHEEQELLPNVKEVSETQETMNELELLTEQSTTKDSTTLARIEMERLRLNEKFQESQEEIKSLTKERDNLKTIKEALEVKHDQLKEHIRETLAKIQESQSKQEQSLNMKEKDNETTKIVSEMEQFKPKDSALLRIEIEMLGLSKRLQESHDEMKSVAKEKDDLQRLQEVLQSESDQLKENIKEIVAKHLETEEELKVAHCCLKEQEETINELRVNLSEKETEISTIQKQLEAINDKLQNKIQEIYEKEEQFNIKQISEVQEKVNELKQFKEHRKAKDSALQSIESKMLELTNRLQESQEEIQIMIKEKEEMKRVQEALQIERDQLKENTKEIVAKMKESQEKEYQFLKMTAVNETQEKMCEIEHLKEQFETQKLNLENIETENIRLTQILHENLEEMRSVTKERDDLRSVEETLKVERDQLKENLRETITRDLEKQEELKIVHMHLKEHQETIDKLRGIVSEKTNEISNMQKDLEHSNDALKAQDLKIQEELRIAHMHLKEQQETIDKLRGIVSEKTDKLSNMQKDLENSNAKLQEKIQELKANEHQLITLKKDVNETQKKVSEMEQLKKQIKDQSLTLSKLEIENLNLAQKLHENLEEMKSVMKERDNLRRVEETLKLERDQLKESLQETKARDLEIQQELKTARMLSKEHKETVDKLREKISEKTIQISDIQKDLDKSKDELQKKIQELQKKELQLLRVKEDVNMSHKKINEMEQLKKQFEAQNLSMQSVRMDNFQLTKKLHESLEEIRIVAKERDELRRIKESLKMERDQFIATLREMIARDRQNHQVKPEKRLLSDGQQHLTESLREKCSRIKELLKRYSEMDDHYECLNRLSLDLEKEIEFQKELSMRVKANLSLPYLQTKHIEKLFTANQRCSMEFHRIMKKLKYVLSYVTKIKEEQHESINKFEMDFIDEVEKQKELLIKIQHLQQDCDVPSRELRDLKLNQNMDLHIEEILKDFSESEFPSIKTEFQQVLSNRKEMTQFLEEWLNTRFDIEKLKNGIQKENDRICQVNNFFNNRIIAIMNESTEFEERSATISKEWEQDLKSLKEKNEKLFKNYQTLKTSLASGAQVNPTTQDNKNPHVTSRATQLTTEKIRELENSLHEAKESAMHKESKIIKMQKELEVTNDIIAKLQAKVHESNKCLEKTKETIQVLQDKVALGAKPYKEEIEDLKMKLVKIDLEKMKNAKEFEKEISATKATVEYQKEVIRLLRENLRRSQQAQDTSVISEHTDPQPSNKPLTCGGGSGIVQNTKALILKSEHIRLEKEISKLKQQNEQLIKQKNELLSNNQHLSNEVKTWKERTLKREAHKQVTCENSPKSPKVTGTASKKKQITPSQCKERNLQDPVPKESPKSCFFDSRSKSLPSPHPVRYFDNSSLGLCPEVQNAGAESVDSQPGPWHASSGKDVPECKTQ

Compound	IC50 [1] [µM]	also measured
CN(C)CCN(Cc1ccc(Cl)c(Cl)c1)C(=O)c1cc2sccc2n1-c1ccc(F)cc1	2	–
Cc1c(C(=O)N(CCN(C)C)Cc2ccc(Cl)c(Cl)c2)n(-c2ccc(F)cc2)c2ccccc12	2.1	–
CN(Cc1cc(C(F)(F)F)cc(C(F)(F)F)c1)C(=O)c1c(-c2ccc(F)cc2)c2cscc2c(=O)n1C	–	IC50 [4]: 2.1 µM
CN(Cc1ccc(Cl)c(Cl)c1)C(=O)c1c(-c2ccc(F)cc2)c2cscc2c(=O)n1C	1.5	IC50 [4]: 1.5 µM
CN(Cc1ccc(Cl)c(Cl)c1)C(=O)c1c(-c2ccc(F)cc2)c2cscc2c(=O)n1CCO	1.8	–
CN(C)CCN(Cc1ccc(Cl)c(Cl)c1)C(=O)c1c(-c2ccc(F)cc2)c2ccccc2n1C	8.5	–

More lines, main results first:

IC50 [1] [µM]	Compound	also measured
0.37	Cc1csc2cc(C(=O)N(CCN(C)C)Cc3ccc(Cl)c(Cl)c3)n(-c3ccc(F)cc3)c12	–
0.1	CN(C)CCN(Cc1ccc(Cl)c(Cl)c1)C(=O)c1c(-c2ccc(F)cc2)c2cscc2c(=O)n1C	–
0.035	CN(C)CCN(Cc1ccc(Cl)c(Cl)c1)C(=O)c1cc2scc(Cl)c2n1-c1ccc(F)cc1	–
0.14	CN(C)CCN(Cc1ccc(Cl)c(Cl)c1)C(=O)c1cc2scc(C(F)(F)F)c2n1-c1ccc(F)cc1	–
0.54	CN(C)CCN(Cc1ccc(Cl)c(Cl)c1)C(=O)c1cc2scc(C#N)c2n1-c1ccc(F)cc1	–
0.05	CN(C)CCN(Cc1ccc(Cl)c(Cl)c1)C(=O)c1nc2cccc(Br)n2c1-c1ccc(F)cc1	EC50 [2]: 1.54 µM; Papp [3]: 35.3 ×10⁻⁶ cm/s
0.072	CN(C)CCn1c(C(=O)N(C)Cc2ccc(Cl)c(Cl)c2)c(-c2ccc(F)cc2)c2cscc2c1=O	–
0.3	CN(C)CCCn1c(C(=O)N(C)Cc2ccc(Cl)c(Cl)c2)c(-c2ccc(F)cc2)c2cscc2c1=O	–
0.032	CN(C)CCN(Cc1ccc(Cl)c(Cl)c1)C(=O)c1cc2scc(Br)c2n1-c1ccc(F)cc1	EC50 [2]: 3 µM; Papp [3]: 4.1 ×10⁻⁶ cm/s
